In ChEMBL document CHEMBL1124802 (J Med Chem, 1990):
pEC50, pIC50: −log10 of the molar value.

Tests used:
[1] = Percentage maximum stimulation adenylate cyclase was measured versus DA
How it was run: (§1)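 Rat striatum homogenised in HEPES/EGTA buffer. […] Stopped with SDS, then ZnSO4/Ba(OH)2 precipitation. [32P]cAMP isolated by HPLC with UV-tracked internal standard and counted; percent stimulation calculated from peak areas and radioactivity.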

[2] = biological target: D(2) dopamine receptor (Rattus norvegicus, UniProt P61169); assay: Displacement of [3H]- -spiperone from Dopamine receptor D2 in rat striatum
How it was run: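 Same rat striatal membrane preparation and buffer (50 mM HEPES, 4 mM MgCl2, pH 7.4). Competition with [3H]spiperone in 1.0 mL at 37 °C for 15 min. Nonspecific binding defined with 1 µM chlorpromazine. Bound ligand collected by glass-fibre filtration and counted by scintillation; protein measured by Lowry.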

[3] = Stimulation of Adenylate cyclase from rat striatal membranes; type: cell membranes, Membrane; how it was run: as §1
[4] = biological target: D(1A) dopamine receptor (Rattus norvegicus, UniProt P18901); assay: Displacement of [3H]- #NAME? from binding Dopamine receptor D1 in rat striatum
How it was run: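 Rat striatal membranes, homogenised and washed twice by centrifugation in ice-cold 50 mM HEPES with 4 mM MgCl2, pH 7.4, at about 2 mg wet weight/mL. Competition with the tritiated selective D1 antagonist in 1.0 mL of the same buffer, 37 °C for 15 min. Nonspecific binding defined with 1 µM of the unlabelled antagonist. Filtration and scintillation counting; protein measured by Lowry.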

Sequence of D(1A) dopamine receptor (P18901 whole entry): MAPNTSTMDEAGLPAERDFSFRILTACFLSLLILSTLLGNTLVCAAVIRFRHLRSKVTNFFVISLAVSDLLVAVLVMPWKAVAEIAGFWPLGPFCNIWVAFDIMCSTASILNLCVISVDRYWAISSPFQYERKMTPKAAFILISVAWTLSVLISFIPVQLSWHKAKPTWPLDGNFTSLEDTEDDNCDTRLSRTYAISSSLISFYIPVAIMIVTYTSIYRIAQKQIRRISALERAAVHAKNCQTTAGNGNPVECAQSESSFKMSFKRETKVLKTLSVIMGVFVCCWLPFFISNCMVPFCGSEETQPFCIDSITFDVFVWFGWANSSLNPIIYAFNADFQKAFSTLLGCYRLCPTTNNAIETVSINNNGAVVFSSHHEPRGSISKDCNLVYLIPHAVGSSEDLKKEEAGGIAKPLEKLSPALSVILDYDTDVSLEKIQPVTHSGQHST
Sequence of D(2) dopamine receptor (P61169 whole entry): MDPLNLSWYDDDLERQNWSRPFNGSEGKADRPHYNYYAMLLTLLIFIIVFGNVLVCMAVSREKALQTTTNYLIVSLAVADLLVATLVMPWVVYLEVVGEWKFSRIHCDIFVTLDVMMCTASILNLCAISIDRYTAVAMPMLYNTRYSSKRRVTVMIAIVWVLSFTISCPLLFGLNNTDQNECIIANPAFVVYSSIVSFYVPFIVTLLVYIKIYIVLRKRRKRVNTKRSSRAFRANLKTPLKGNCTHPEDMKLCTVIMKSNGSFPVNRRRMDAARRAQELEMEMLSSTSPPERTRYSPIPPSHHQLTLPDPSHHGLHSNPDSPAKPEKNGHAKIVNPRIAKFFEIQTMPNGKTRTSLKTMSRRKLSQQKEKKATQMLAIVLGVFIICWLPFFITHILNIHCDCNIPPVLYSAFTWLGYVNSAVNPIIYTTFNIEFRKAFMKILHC

SMILES | Max stimulation [1] | pIC50 [2] | pEC50 [3] | pIC50 [4]
Oc1ccc([C@@H]2CNCc3sccc32)cc1O | 120 | 6.55 | 6.15 | 6.92
NCCc1ccc(O)c(O)c1 [DOPAMINE] | 100 |  | 5.30 | 
CCCN1Cc2ccccc2[C@@H]2c3cc(O)c(O)cc3CC[C@H]21 | 32 | 7.28 | < 8.00 | 6.19
CN1CCc2cc(Cl)c(O)cc2[C@@H](c2ccccc2)C1 | 0 |  |  | 
CN1Cc2ccccc2[C@@H]2c3cc(O)c(O)cc3CC[C@H]21 | 63 | 6.87 | 6.00 | 7.04
Oc1cc2c(cc1O)[C@@H]1c3ccccc3CN[C@@H]1CC2 | 17 |  |  | 
Oc1cc2c(cc1O)CC(NCc1ccccc1)CC2 (configuration not stated) | 25 | 6.54 |  | < 5.30
Oc1cc2c(cc1O)[C@@H](c1ccccc1)CNCC2 [(R)-SKF-38393] | 50 |  | 7.00 | 
Oc1cc2c(cc1O)[C@H]1CCCN[C@@H]1CC2 | 33 | 7.17 | < 8.00 | < 5.30
Oc1cc2c(cc1O)[C@H]1c3ccccc3CN[C@@H]1CC2 [DIHYDREXIDINE] | 120 |  | 7.15 | 
